Bioassay records (PubChem BioAssay)
Most compounds without a hit are left out; they make up all but 1.2% or so of the library.
E coli RNAP = inhibitors of Escherichia coli RNA polymerase; P0A8V2; E. coli RNA polymerase, fluorescence transcription assay; inhibition, %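 (tested at 10 µM)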; 62,000 compounds, 0.2% hits; AID 559; in the data active means inhibition above about 20%;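 further: 0% = enzyme without compound and 100% = no enzyme blank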
Target sequence (P0A8V2 whole entry, looked up): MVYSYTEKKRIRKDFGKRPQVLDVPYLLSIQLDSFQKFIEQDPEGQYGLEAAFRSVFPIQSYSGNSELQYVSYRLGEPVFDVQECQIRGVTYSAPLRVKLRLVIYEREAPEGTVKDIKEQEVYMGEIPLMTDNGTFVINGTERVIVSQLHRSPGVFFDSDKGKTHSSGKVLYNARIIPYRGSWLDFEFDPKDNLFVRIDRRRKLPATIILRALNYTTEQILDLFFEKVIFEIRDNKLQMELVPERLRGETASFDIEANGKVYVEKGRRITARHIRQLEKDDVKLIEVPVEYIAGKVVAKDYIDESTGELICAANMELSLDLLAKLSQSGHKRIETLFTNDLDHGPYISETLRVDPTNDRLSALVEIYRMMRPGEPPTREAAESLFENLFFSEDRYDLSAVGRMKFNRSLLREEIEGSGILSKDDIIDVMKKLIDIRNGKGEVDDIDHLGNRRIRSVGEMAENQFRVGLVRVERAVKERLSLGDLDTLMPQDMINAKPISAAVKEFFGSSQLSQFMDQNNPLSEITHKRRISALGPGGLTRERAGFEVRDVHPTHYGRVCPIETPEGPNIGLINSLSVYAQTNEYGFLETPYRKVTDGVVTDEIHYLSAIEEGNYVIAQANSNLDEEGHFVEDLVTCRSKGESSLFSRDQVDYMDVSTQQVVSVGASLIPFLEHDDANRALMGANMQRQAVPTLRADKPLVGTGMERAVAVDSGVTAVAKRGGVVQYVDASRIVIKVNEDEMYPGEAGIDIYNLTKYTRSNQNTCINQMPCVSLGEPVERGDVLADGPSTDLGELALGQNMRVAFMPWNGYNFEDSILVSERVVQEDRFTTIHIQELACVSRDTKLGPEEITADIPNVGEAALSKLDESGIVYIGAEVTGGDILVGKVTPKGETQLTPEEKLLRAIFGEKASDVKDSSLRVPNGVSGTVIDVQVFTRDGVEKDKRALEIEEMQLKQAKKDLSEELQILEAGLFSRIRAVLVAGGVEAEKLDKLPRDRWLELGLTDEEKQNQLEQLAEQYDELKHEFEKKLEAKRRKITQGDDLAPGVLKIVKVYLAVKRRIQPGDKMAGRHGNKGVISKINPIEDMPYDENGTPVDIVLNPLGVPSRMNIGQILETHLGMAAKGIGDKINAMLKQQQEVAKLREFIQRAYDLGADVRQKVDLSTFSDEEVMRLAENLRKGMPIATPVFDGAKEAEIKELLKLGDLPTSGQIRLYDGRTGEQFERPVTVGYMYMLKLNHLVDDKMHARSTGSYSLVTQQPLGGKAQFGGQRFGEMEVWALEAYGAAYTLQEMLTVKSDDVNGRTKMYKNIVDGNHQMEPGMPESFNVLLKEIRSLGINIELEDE
MMP13 inh = inhibitors of human MMP13; inhibition, % at 4 µM; 65,000 compounds, 0.07% hits; MMP-13 fTHP FRET cleavage, Mca fluorescence; P45452; AID 570;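 active means inhibition above the mean of compound-free control plate wells plus 3 SD, cut at about 14% in these data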;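 further: 0% = DMSO wells and 100% = wells with reference MMP-13 inhibitor after basal subtraction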
SK-BR-3 tox 24h = SK-BR-3 proliferation inhibitors. SK-BR-3 viability, CellTiter-Glo ATP luminescence, 24 h; stronger effect = lower value. viability, % at 10 µM. 41,000 compounds, 0.47% hits;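 active means viability at or below the median of all test compounds minus 3 SD, in both replicates if run twice, cut at about 45% in these data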;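 further: 100% = median untreated cell wells and 0% = median positive control drug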
TNAP act mid DEA = activates human TNAP at intermediate phosphate acceptor concentration; 64,000 tested, under 10 active; P05186; purified TNAP, CDP-star luminescence, 100 mM DEA, 30 min; stronger effect = higher value; scale: 0 levamisole-inhibited, 1 vehicle-only enzyme; activation factor at 20 µM;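 active means activation factor of at least 2 at 20 µM, relative to controls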
HER2 expr 66K = Her2 kinase expression inhibition | 65,000 compounds, 0.69% hits | AID 645 | SKBR-3 HER2 protein level, AlphaScreen, 18-24 h; stronger effect = lower value | HER2 level % of control, % at 10 µM | P04626;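 active means HER2 level under 5% of the carrier-only control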;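 further: 100% = DMSO carrier and 0% = 500 nM PU-H71 HSP90 inhibitor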
AP complement = alternative pathway complement inhibition, orthogonal assay; Human serum alternative complement pathway, LPS-coated ELISA, C3 deposition; tested in compound mixtures; inhibition, % at 5 µM; 62,000 compounds, 0.08% hits;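 active means inhibition above 30% in each of the two pooled mixtures holding the compound, so the lower value exceeds 30%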;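 further: 0% = serum in Mg-EGTA without compound and 100% = EDTA serum blank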
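Test system: human serum complement alternative pathway, C3 deposition onto LPS / Medium: Mg2+-EGTA GVB++ buffer containing human serum at 1:15 dilution / Probe or stimulus: Plate-bound LPS / Times: 1 h at 37 °C / Signal: ELISA with HRP anti-human C3 antibody, TMB substrate, absorbance 450 nm / Measure: percent inhibition / Repeats: two pool placements per compound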
Starred values were filed as active, the others as inactive; nt = no result shown.

SMILES	E coli RNAP	MMP13 inh	SK-BR-3 tox 24h	TNAP act mid DEA	HER2 expr 66K	AP complement
CCOC(=O)c1[nH]c(C)c(C(=O)Nc2ccccc2C)c1C	21.3*	3.5	nt	0.8	74.5	2.1
COC(=O)c1ccccc1NC(=O)CNC(=O)c1ccco1	9.4	-6.4	93.9	1	92.2	-2.4
CCCCc1c(O)nc(N2CCN(Cc3ccccc3)CC2)[nH]c1=O	42.6*	2.9	94.9	0.9	86.2	6.7
[N-]=[N+]=CC(=O)CNC(=O)[C@@H](Cc1ccccc1)N1C(=O)c2ccccc2C1=O	10.9	-1.5	81.5	0.9	97.2	16.7
CC(C)N(Cc1nc(-c2ccccc2)no1)C(=O)CN1C(=O)c2ccccc2C1=O	0.2	2.1	95.0	0.9	-19.1*	16.4
O=C1CC(NCc2ccccc2F)C(=O)N1c1ccccc1 (centres undefined)	4.0	3.7	39.2*	0.9	97.5	5.0
Cc1c(NC(=O)Nc2ccc(Cl)c(Cl)c2)c(=O)n(-c2ccccc2)n1C	nt	-2.8	nt	1	106.0	3.0
COc1ccc(CNC(=O)C2CCCN2S(=O)(=O)c2ccc(S(=O)(=O)N(C)C)cc2)cc1 (centres undefined)	-1.1	2.4	33.5*	0.9	95.8	-5.8
CCCn1cc(S(=O)(=O)CC(=O)N2CCc3ccccc32)c2ccccc21	-0.7	3.0	89.5	1	60.4	17.8
COC(=O)C1=C(N)Oc2cc(C)n(Cc3cccnc3)c(=O)c2C1c1cccc(OC)c1OC (centres undefined)	4.0	-1.5	108.7	0.9	85.1	17.1
CCOC(=O)C1=C(C)N=c2s/c(=C\c3ccncc3)c(=O)n2C1c1ccc2c(c1)OCO2 (centres undefined)	2.9	-2.6	65.0	0.9	-75.3*	6.4
CCOC(=O)c1[nH]c(C)c(C(=O)Nc2cc(Cl)ccc2C)c1C	2.5	2.3	nt	0.9	82.2	5.2
Cc1cc(NC(=O)CCCSc2nc(-c3ccco3)cc(C(F)(F)F)n2)no1	10.2	1.0	103.2	0.9	98.7	8.8
CC(Cc1ccc(O)c(O)c1)C(C)Cc1ccc(O)c(O)c1 (centres undefined)	50.7*	-6.7	97.1	0.6	107.5	-5.6
COc1cc2nc(CN3CCN(c4ncc(C(F)(F)F)cc4Cl)CC3)[nH]c(=O)c2cc1OC	4.4	1.0	nt	1	96.1	10.5
O=C(Nc1nccs1)c1ccc(COc2ccccc2Br)o1	10.2	-2.2	69.2	0.9	86.2	1.0
COc1ccc(C2C(C(C)=O)=C(C)N=c3s/c(=C\c4ccco4)c(=O)n32)c(OC)c1 (centres undefined)	nt	6.2	nt	0.7	119.1	23.4
Cn1c(=O)c2c(SCc3cccc(C(F)(F)F)c3)nc(-c3ccco3)nc2n(C)c1=O	3.6	1.6	nt	1	-4.9*	15.2
CNC(=O)C1CCCN1S(=O)(=O)c1ccc(OC)cc1 (centres undefined)	-0.1	2.2	81.4	1	132.5	-2.8
CN(C)c1ccc(CN(C)C2CCCCC2)cc1	4.1	nt	119.7	0.9	nt	-8.1
COc1ccccc1-c1cc(C(F)(F)F)nc(N2CCCC2)n1	-0.6	1.4	66.2	0.9	123.7	-3.7
CC(C)Cc1nc(N2CCOCC2)c(C#N)c2c1COC(C)(C)C2	7.7	-98.1	101.6	0.9	114.9	nt
OC(CN1CCN(c2cccc(C(F)(F)F)c2)CC1)c1c[nH]c2ccccc12 (centres undefined)	4.0	-1.4	75.4	1	-22.4*	10.5
COc1ccccc1-n1c(CNC(=O)COc2ccccc2)n[nH]c1=S	6.4	3.0	nt	1.1	110.7	-13.7
O=c1[nH]c(C2CCCN(S(=O)(=O)c3ccccc3)C2)nc2c1nnn2Cc1ccccc1 (centres undefined)	-2.4	0.0	nt	0.9	91.3	20.2
SMILES	E coli RNAP	MMP13 inh	SK-BR-3 tox 24h	TNAP act mid DEA	HER2 expr 66K	AP complement
CCCC(=O)N1CCN(S(=O)(=O)c2cc(Cl)ccc2OC)CC1	8.2	0.7	nt	1	83.4	14.4
CCN1CC=C2C(C1)C(c1ccc(Cl)s1)C(C#N)=C(N)C2(C#N)C#N (centres undefined)	0.2	-3.6	nt	0.8	93.5	22.8
CS(=O)(=O)c1nc(-c2ccco2)cc(C(F)(F)F)n1	4.2	-4.0	30.8*	1	-22.4*	6.3
CCn1c(SCC(=O)N2c3ccccc3CCc3ccccc32)nc2c1c(=O)n(C)c(=O)n2C	1.4	0.0	nt	0.9	-3.2*	-6.6
CN1/C(=C/C(=O)c2nc(S(C)(=O)=O)ncc2Cl)C(C)(C)c2ccccc21	2.7	6.8	nt	0.8	-15.3*	6.2
CCCCCCOc1ccc(C(CC(=O)O)C(N)=O)cc1 (centres undefined)	-4.8	26.5*	91.9	0.8	119.0	-0.8
CSc1nn(CCc2ccncc2)c(=S)s1	1.9	-10.7	nt	0.9	97.8	14.5
O=C(NCCCN1CCCC1=O)c1cccc(C(F)(F)F)c1	7.1	0.1	78.7	1	63.7	3.7
COCCOC(=O)c1c(C)nc(SCC(=O)Nc2ccc(C)cc2)c(C#N)c1-c1ccco1	-1.1	1.9	76.2	0.9	64.4	nt
O=S(=O)(NCCOCC(F)(F)C(F)F)c1ccc2oc3ccccc3c2c1	-2.8	4.5	47.5	1	122.6	13.1
COc1ccc(CNc2ccc(C(=O)O)cc2)cc1	1.3	-2.6	108.2	0.8	-30.2*	3.6
Cc1csc2ncc(C(=O)Nc3ccon3)c(=O)n12	23.5*	-179.3	84.7	1	83.4	14.9
COCc1cc(C)nc(Nc2ccc(C)cc2C)c1C#N	5.2	-1.0	38.0*	0.8	9.2	15.3
Cc1onc(-c2ccccc2)c1C(=O)N1CCc2ccccc21	5.2	nt	96.3	0.9	278.5	9.4
N#Cc1ccc(-c2ccco2)nc1SCc1ccccc1	11.9	-19.3	117.0	1	-0.7*	6.2
Cc1c(C(=O)N2CCCc3ccccc32)oc2ccc(S(=O)(=O)N3CCOCC3)cc12	0.4	-0.1	nt	0.9	91.7	8.9
Cc1ccccc1NC(=O)CSc1nc(N)c(C#N)c(-c2cccs2)c1C#N	9.4	2.5	71.9	0.9	88.4	0.9
CCn1nnc(-c2ccccc2NC(=O)c2ccc(-n3cnnn3)cc2)n1	5.6	-0.6	89.7	0.9	97.4	7.5
CCOc1cc(C2c3c(n[nH]c3C)C(=O)N2c2ccc(Br)cc2)ccc1O (centres undefined)	5.9	2.9	36.8*	1.1	90.8	11.4
Cc1cccc(C)c1NC(=O)C(c1ccccc1)N1CCC2(CC1)OCCO2 (centres undefined)	1.4	1.1	33.7*	1	83.3	7.9
O=C(NCC1CCCCC1)C1CCN(C(=O)NC2CCCCC2)CC1	-6.7	-1.6	34.7*	1.1	109.8	11.4
CC1(C)CC(=O)CC(C)(C)N1OC(=O)c1ccncc1	2.9	3.3	92.9	1.1	92.7	1.1
O=C(CN1C(=O)CCC1=O)Nc1nc(-c2ccccn2)cs1	3.5	-2.5	nt	15.4*	83.9	13.9
